Reference: ChEMBL document CHEMBL3853360, “Combined Interactions with I1-, I2-Imidazoline Binding Sites and α2-Adrenoceptors To Manage Opioid Addiction” (ACS Med Chem Lett, 2016)

Key:
[1] = Displacement of [3H]-2-BFI from I2 receptor imidazoline binding site in Sprague-Dawley rat brain membranes after 30 mins by liquid scintillation counting; assay type: cell membranes, Membrane
Outline: (§1)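 Radioligand competition binding with pKi determined by displacement. I1 sites: [125I]-p-iodoclonidine on rat kidney membranes. I2 sites: [3H]-2-BFI on rat brain membranes. α2-ARs: [3H]-RX821002 on rat brain membranes.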

[2] = target: T1, Alpha-2B adrenergic receptor (Homo sapiens) (UniProt P18089); assay: Agonist activity at human alpha2b-AR expressed in CHO cells assessed as rate of acidification after 240 mins by cytosensor microphysiometric analysis relative to (-)-noradrenaline; assay type: cell-based
T1 sequence (whole entry): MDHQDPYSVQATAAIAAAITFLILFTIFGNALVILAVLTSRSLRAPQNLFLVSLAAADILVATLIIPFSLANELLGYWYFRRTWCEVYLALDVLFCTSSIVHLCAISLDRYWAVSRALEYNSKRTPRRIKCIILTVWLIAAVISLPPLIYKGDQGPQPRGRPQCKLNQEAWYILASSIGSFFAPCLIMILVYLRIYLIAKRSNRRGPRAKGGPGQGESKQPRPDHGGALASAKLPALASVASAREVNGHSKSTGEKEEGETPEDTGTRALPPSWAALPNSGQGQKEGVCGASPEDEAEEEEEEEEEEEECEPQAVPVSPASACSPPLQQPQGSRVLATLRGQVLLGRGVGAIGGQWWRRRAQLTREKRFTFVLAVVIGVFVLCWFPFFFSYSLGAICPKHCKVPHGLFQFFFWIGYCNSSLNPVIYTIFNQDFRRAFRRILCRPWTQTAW
Outline: (§2)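 Functional assay in CHO cells stably expressing a single human α2-AR subtype (α2A, α2B or α2C), read on a Cytosensor microphysiometer. Outputs are pEC50, intrinsic activity and, for antagonism, pKb. Intrinsic activity is expressed as a fraction of the full agonist (−)-noradrenaline, set at 1. Values are mean ± SEM of 3–5 separate experiments.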

[3] = target: T2, Alpha-2C adrenergic receptor (Homo sapiens) (UniProt P18825); assay: Agonist activity at human alpha2c-AR expressed in CHO cells assessed as rate of acidification after 240 mins by cytosensor microphysiometric analysis relative to (-)-noradrenaline; assay type: cell-based; outline: as §2
T2 sequence (whole entry): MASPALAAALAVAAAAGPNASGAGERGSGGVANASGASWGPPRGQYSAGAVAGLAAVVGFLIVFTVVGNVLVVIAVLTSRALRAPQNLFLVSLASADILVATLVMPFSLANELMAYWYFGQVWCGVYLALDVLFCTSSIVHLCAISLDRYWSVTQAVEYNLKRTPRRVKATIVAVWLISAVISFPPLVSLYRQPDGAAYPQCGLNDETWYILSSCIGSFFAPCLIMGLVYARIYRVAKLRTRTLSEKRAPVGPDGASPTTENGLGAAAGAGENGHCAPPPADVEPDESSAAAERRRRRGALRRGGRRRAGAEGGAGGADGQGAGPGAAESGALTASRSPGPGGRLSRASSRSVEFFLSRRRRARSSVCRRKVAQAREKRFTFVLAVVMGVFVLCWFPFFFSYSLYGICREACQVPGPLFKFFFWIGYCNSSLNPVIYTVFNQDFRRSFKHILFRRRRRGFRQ

[4] = target: T3, Alpha-2B adrenergic receptor (Homo sapiens, UniProt P18089); assay: Agonist activity at human alpha2b-AR expressed in CHO cells assessed as rate of acidification after 240 mins by cytosensor microphysiometric analysis; assay type: cell-based; outline: as §2
T3 sequence (P18089 whole entry): T1 sequence (whole entry)

[5] = target: T4, Alpha-2C adrenergic receptor (Homo sapiens, UniProt P18825); assay: Agonist activity at human alpha2c-AR expressed in CHO cells assessed as rate of acidification after 240 mins by cytosensor microphysiometric analysis; assay type: cell-based; outline: as §2
T4 sequence (P18825 whole entry): T2 sequence (whole entry)

[6] = target: T5, Adrenergic receptor alpha-2 (Rattus norvegicus, UniProt P22086+P19328+P22909); assay: Displacement of [3H]-RX 821002 from alpha2-AR in Sprague-Dawley rat brain membranes after 30 mins by liquid scintillation counting; assay type: cell membranes, Membrane; outline: as §1
T5 sequence (P22086 whole entry): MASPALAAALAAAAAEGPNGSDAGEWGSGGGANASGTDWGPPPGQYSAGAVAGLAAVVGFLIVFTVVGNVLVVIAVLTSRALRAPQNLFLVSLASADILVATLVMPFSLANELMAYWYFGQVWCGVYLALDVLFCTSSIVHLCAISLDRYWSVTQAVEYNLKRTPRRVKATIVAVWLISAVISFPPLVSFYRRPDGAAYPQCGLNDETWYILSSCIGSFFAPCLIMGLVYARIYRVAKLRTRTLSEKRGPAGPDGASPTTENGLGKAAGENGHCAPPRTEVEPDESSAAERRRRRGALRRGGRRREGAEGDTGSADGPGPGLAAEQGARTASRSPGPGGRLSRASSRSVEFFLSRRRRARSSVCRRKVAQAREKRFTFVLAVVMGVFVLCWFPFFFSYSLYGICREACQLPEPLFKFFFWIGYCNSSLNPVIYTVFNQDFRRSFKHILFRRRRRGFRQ
T5 sequence (P19328 whole entry): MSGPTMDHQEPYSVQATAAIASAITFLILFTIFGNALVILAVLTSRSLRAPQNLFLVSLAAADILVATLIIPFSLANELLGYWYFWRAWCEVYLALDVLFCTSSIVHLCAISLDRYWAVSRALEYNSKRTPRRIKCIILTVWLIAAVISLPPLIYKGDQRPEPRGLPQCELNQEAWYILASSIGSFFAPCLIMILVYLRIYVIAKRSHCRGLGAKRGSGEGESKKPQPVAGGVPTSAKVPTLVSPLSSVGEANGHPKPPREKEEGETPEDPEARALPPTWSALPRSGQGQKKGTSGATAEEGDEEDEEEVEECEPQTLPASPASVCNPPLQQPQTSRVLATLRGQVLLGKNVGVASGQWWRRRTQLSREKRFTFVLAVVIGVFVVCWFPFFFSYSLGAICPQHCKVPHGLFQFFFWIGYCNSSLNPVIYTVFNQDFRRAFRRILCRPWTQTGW
T5 sequence (P22909 whole entry): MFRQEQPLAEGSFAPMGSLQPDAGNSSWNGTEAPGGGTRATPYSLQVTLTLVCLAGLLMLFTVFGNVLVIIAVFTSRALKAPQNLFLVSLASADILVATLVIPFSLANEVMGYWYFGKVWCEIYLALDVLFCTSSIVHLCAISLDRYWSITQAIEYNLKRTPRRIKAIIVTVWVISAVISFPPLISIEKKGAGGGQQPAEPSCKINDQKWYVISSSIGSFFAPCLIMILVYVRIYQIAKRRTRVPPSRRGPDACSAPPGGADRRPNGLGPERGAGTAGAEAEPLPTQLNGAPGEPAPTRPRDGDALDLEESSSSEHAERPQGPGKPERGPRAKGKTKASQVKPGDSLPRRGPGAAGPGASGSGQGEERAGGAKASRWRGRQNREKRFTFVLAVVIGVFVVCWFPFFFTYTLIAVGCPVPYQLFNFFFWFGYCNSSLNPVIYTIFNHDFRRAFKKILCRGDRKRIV

[7] = target: Nischarin (Rattus norvegicus, UniProt Q4G017); assay: Displacement of [125I]-p-iodoclonidine from I1 receptor imidazoline binding site in Sprague-Dawley rat kidney cell membranes after 30 mins by liquid scintillation counting; outline: as §1
[8] = target: T6, Alpha-2A adrenergic receptor (Homo sapiens, UniProt P08913); assay: Agonist activity at human alpha2a-AR expressed in CHO cells assessed as rate of acidification after 240 mins by cytosensor microphysiometric analysis; assay type: cell-based; outline: as §2
T6 sequence (P08913 whole entry): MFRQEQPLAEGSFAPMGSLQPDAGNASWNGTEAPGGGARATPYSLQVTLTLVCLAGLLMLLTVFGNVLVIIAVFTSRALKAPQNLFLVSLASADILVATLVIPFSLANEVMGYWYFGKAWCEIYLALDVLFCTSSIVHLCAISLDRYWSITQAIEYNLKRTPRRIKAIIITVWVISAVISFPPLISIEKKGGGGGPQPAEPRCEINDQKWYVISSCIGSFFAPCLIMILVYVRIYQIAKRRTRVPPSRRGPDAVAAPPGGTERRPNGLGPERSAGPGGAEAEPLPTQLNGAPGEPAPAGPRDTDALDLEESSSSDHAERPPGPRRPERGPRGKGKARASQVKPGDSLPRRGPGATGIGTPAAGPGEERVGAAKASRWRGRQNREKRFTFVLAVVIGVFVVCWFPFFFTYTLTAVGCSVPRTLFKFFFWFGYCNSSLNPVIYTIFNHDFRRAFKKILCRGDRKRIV

[9] = target: T7, Alpha-2A adrenergic receptor (Homo sapiens) (UniProt P08913); assay: Antagonist activity at human alpha2a-AR expressed in CHO cells assessed as inhibition of (-)-noradrenaline-induced acidification rate after 240 mins by cytosensor microphysiometric analysis; assay type: cell-based; outline: as §2
T7 sequence (whole entry): T6 sequence (P08913 whole entry)

Chain of Nischarin (Q4G017 whole entry): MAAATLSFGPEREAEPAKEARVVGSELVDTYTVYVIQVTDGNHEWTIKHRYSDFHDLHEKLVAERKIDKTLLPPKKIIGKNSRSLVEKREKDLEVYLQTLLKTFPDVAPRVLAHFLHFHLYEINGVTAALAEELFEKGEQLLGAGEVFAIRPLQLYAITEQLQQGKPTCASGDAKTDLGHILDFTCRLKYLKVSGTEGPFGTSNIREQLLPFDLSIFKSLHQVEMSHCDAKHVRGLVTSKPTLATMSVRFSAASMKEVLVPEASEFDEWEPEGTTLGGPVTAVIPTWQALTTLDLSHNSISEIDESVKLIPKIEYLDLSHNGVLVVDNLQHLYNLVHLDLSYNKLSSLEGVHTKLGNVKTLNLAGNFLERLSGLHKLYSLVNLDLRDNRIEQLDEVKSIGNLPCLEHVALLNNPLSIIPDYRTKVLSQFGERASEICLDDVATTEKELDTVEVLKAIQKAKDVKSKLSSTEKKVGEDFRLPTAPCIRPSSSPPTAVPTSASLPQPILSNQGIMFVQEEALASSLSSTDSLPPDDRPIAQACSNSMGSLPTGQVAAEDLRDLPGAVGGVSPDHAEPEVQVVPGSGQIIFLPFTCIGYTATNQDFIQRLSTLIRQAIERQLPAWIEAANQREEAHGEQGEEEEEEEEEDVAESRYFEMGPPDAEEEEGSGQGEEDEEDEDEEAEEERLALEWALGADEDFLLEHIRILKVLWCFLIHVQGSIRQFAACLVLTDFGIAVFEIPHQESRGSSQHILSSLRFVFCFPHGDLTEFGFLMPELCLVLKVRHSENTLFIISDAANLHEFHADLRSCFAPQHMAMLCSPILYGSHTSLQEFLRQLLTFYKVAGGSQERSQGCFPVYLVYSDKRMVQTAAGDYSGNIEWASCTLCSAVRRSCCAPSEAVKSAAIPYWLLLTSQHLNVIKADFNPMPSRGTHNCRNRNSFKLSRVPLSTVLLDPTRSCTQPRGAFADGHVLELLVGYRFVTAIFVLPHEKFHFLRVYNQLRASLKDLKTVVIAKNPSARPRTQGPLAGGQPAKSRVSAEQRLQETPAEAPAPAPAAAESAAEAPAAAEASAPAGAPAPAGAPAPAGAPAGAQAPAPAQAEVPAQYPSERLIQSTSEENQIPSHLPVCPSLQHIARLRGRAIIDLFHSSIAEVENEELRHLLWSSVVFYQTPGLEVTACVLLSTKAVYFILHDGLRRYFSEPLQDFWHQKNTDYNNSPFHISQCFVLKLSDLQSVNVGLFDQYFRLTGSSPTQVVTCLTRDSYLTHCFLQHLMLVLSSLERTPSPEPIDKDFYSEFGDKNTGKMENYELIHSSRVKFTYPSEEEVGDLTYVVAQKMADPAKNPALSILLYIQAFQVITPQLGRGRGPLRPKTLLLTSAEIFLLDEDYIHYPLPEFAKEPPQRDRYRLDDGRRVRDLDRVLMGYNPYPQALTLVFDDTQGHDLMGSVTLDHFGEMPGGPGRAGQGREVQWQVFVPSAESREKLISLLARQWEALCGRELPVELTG

| SMILES | pKi [1] | Intrinsic activity [2] | Intrinsic activity [3] | EC50 [4] [nM] | EC50 [5] [nM] | pKi [6] | Ki [7] [nM] | EC50 [8] [nM] | pKb [9] |
| --- | --- | --- | --- | --- | --- | --- | --- | --- | --- |
| c1ccc(-c2ccccc2NCC2=NCCN2)cc1 | 6.1 | 0.5 | 0.8 | 955 | 148 | 6.75 | 1.41 | 63.1 | – |
| Clc1ccccc1NCC1=NCCN1 | 7.9 | 0.45 | 0.85 | 776 | 224 | 7.59 | 7.59 | – | 7.12 |
| C(=C\c1ccccc1-c1ccccc1)/C1=NCCN1 | 8.08 | – | – | – | – | < 6 | 97.7 | – | – |
